# Test system: HEK-293T
# Test: Multiplex assay against HEK293T;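 on Population Tubulin-Different-Phenotype (%): share of the cells with healthy nuclei that show this phenotype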
# Type: toxicity, cell-based
# Details: human
# Summary of the method: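 Cells were classed with CellPathfinder machine-learning gating, first as Hoechst high-intensity objects or normal cells, then (normal cells) as healthy, pyknosed or fragmented nuclei, and finally (pyknosed cells) as mitotic or apoptotic. Staining of live cells at seeding used Hoechst33342, BioTracker Green Microtubule Cytoskeleton Dye, MitoTracker Red and Annexin V Alexa Fluor 680, with imaging on a CQ1 microscope at 37°C and 5% CO2 after compound addition. Tubulin, mitochondrial-mass and membrane-permeability phenotypes are per cents of healthy-nucleus cells.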
# [1] = 12 h, 1 µM, compound concentration 1 uM, replicate 1
# [2] = 12 h, 1 µM, compound concentration 1 uM, replicate 2
# [3] = 12 h, 10 µM, compound concentration 10 uM, replicate 1
# [4] = 12 h, 10 µM, compound concentration 10 uM, replicate 2
# [5] = 24 h, 1 µM, compound concentration 1 uM, replicate 1
# [6] = 24 h, 1 µM, compound concentration 1 uM, replicate 2
# [7] = 24 h, 10 µM, compound concentration 10 uM, replicate 1
# [8] = 24 h, 10 µM, compound concentration 10 uM, replicate 2
# [9] = 48 h, 1 µM, compound concentration 1 uM, replicate 1
# [10] = 48 h, 1 µM, compound concentration 1 uM, replicate 2
# [11] = 48 h, 10 µM, compound concentration 10 uM, replicate 1
# [12] = 48 h, 10 µM, compound concentration 10 uM, replicate 2
structure (smiles),measurement,setting,value
CN1CCC[C@@H]1CCO[C@](C)(c1ccccc1)c1ccc(Cl)cc1.O=C(O)/C=C/C(=O)O [CLEMASTINE FUMARATE],Population Apoptotic (%),[1],56%
same,Population Fragmented Nuclei (%),[1],10%
same,Population Healthy Nuclei (%),[1],23%
same,Population Hoechst High Intensity Objects (%),[1],9%
same,Population Membrane Permeable-Phenotype (%),[1],5%
same,Population Mitochondria Different-Phenotype (%),[1],96%
same,Population Mitotic Cells (%),[1],43%
same,Population Normal (%),[1],90%
same,Population Pyknosed Nuclei (%),[1],65%
same,Population Tubulin-Different-Phenotype (%),[1],78%
same,Total Cell Count,[1],278
same,Population Apoptotic (%),[2],25%
same,Population Fragmented Nuclei (%),[2],4%
same,Population Healthy Nuclei (%),[2],32%
same,Population Hoechst High Intensity Objects (%),[2],3%
same,Population Membrane Permeable-Phenotype (%),[2],13%
same,Population Mitochondria Different-Phenotype (%),[2],48%
same,Population Mitotic Cells (%),[2],75%
same,Population Normal (%),[2],96%
same,Population Pyknosed Nuclei (%),[2],62%
same,Population Tubulin-Different-Phenotype (%),[2],52%
same,Total Cell Count,[2],217
same,Population Apoptotic (%),[3],92%
same,Population Fragmented Nuclei (%),[3],14%
same,Population Healthy Nuclei (%),[3],17%
same,Population Hoechst High Intensity Objects (%),[3],18%
same,Population Membrane Permeable-Phenotype (%),[3],6%
same,Population Mitochondria Different-Phenotype (%),[3],100%
same,Population Mitotic Cells (%),[3],7%
same,Population Normal (%),[3],81%
same,Population Pyknosed Nuclei (%),[3],67%
same,Population Tubulin-Different-Phenotype (%),[3],93%
same,Total Cell Count,[3],209
same,Population Apoptotic (%),[4],85%
same,Population Fragmented Nuclei (%),[4],6%
same,Population Healthy Nuclei (%),[4],15%
same,Population Hoechst High Intensity Objects (%),[4],6%
same,Population Membrane Permeable-Phenotype (%),[4],4%
same,Population Mitochondria Different-Phenotype (%),[4],96%
same,Population Mitotic Cells (%),[4],14%
same,Population Normal (%),[4],93%
same,Population Pyknosed Nuclei (%),[4],78%
same,Population Tubulin-Different-Phenotype (%),[4],92%
same,Total Cell Count,[4],172
same,Population Apoptotic (%),[5],59%
same,Population Fragmented Nuclei (%),[5],12%
same,Population Healthy Nuclei (%),[5],18%
same,Population Hoechst High Intensity Objects (%),[5],21%
same,Population Membrane Permeable-Phenotype (%),[5],0%
same,Population Mitochondria Different-Phenotype (%),[5],95%
same,Population Mitotic Cells (%),[5],40%
same,Population Normal (%),[5],78%
same,Population Pyknosed Nuclei (%),[5],68%
same,Population Tubulin-Different-Phenotype (%),[5],63%
same,Total Cell Count,[5],274
same,Population Apoptotic (%),[6],42%
same,Population Fragmented Nuclei (%),[6],7%
same,Population Healthy Nuclei (%),[6],60%
same,Population Hoechst High Intensity Objects (%),[6],1%
same,Population Membrane Permeable-Phenotype (%),[6],4%
same,Population Mitochondria Different-Phenotype (%),[6],56%
same,Population Mitotic Cells (%),[6],57%
same,Population Normal (%),[6],98%
same,Population Pyknosed Nuclei (%),[6],32%
same,Population Tubulin-Different-Phenotype (%),[6],60%
same,Total Cell Count,[6],273
same,Population Fragmented Nuclei (%),[7],15%
same,Population Healthy Nuclei (%),[7],11%
same,Population Hoechst High Intensity Objects (%),[7],23%
same,Population Membrane Permeable-Phenotype (%),[7],0%
same,Population Mitochondria Different-Phenotype (%),[7],100%
same,Population Normal (%),[7],76%
same,Population Pyknosed Nuclei (%),[7],72%
same,Population Tubulin-Different-Phenotype (%),[7],94%
same,Total Cell Count,[7],211
same,Population Apoptotic (%),[8],92%
same,Population Fragmented Nuclei (%),[8],4%
same,Population Healthy Nuclei (%),[8],20%
same,Population Hoechst High Intensity Objects (%),[8],6%
same,Population Membrane Permeable-Phenotype (%),[8],6%
same,Population Mitochondria Different-Phenotype (%),[8],93%
same,Population Mitotic Cells (%),[8],7%
same,Population Normal (%),[8],93%
same,Population Pyknosed Nuclei (%),[8],74%
same,Population Tubulin-Different-Phenotype (%),[8],93%
same,Total Cell Count,[8],159
same,Population Apoptotic (%),[9],66%
same,Population Fragmented Nuclei (%),[9],21%
same,Population Healthy Nuclei (%),[9],11%
same,Population Hoechst High Intensity Objects (%),[9],23%
same,Population Membrane Permeable-Phenotype (%),[9],4%
same,Population Mitochondria Different-Phenotype (%),[9],88%
same,Population Mitotic Cells (%),[9],33%
same,Population Normal (%),[9],76%
same,Population Pyknosed Nuclei (%),[9],66%
same,Population Tubulin-Different-Phenotype (%),[9],72%
same,Total Cell Count,[9],276
same,Population Apoptotic (%),[10],21%
same,Population Fragmented Nuclei (%),[10],4%
same,Population Healthy Nuclei (%),[10],81%
same,Population Hoechst High Intensity Objects (%),[10],1%
same,Population Membrane Permeable-Phenotype (%),[10],5%
same,Population Mitochondria Different-Phenotype (%),[10],29%
same,Population Mitotic Cells (%),[10],78%
same,Population Normal (%),[10],98%
same,Population Pyknosed Nuclei (%),[10],13%
same,Population Tubulin-Different-Phenotype (%),[10],60%
same,Total Cell Count,[10],406
same,Population Apoptotic (%),[11],86%
same,Population Fragmented Nuclei (%),[11],24%
same,Population Healthy Nuclei (%),[11],1%
same,Population Hoechst High Intensity Objects (%),[11],23%
same,Population Membrane Permeable-Phenotype (%),[11],0%
same,Population Mitochondria Different-Phenotype (%),[11],100%
same,Population Mitotic Cells (%),[11],13%
same,Population Normal (%),[11],76%
same,Population Pyknosed Nuclei (%),[11],73%
same,Population Tubulin-Different-Phenotype (%),[11],66%
same,Total Cell Count,[11],230
same,Population Apoptotic (%),[12],97%
same,Population Fragmented Nuclei (%),[12],14%
same,Population Healthy Nuclei (%),[12],15%
same,Population Hoechst High Intensity Objects (%),[12],8%
same,Population Membrane Permeable-Phenotype (%),[12],8%
same,Population Mitochondria Different-Phenotype (%),[12],83%
same,Population Mitotic Cells (%),[12],2%
same,Population Normal (%),[12],91%
same,Population Pyknosed Nuclei (%),[12],69%
same,Population Tubulin-Different-Phenotype (%),[12],75%
same,Total Cell Count,[12],168

# — ChEMBL document CHEMBL4689842, “EUbOPEN Chemogenomics Library wave 1” (2021)
